A word on the AUC(0-t): it is the area under the concentration-time curve up to a stated or last time point. A lower AUC(0-t) goes with low exposure. Usually Cmax stands for the highest concentration seen after dosing. The term MRT inf denotes a mean duration of stay, worked out from the concentration-time curve. The term Tmax denotes the time at which the peak concentration occurs.

The values that follow come from publication PMC6049601 (International Journal of Nanomedicine, 2018).

A short description of data set [1]: Oral bioavailability / pharmacokinetic study in rats. The settings on record: Sprague-Dawley, rat, plasma, iv, 8 mg/kg. The class given is in vivo, Sprague-Dawley (SD) rats. In a few lines: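 Sprague-Dawley rats (220 ± 20 g, n = 5) were fasted overnight with water allowed, then given test compound solution i.v. at 8 mg/kg. Tail-vein blood was drawn into heparinised tubes at 0.133–12 h. Plasma was extracted with acetonitrile, dried at 30°C, reconstituted in 50% acetonitrile and run on UPLC-QTOF/MS (0.1% formic acid water/acetonitrile gradient). Parameters came from noncompartmental analysis.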

The nature of data set [2]: In vitro release study by dialysis bag method. The class given is physicochemical. The settings on record: solution formulation, water with 1% Tween 80, 37°C. In a few lines:
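Test compound was dissolved in water/ethanol/PEG400 (20/40/40, v/v/v). Samples equivalent to 10 mg were sealed in dialysis bags (MWCO ~14,000) and dialysed against 100 mL purified water containing 1% Tween 80 at 37°C. Medium aliquots were taken at set times and replaced with fresh medium, diluted with methanol and assayed by HPLC. Cumulative release percentage was plotted against time.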

The subject of another data set is Caco-2 cells. Kind of data set: Cellular uptake in Caco-2 cells. The class given is cell-based. Conditions: Caco-2, 20 μg/mL, 1, 2 and 4 h.
Data set [3] concerns TNF-α in LPS-induced RAW 264.7 cells. Put plainly: In vitro anti-inflammatory effect: TNF-α. Type of data set: cell-based, Mouse. The settings on record: 25 μg/mL, LPS 1 μg/mL, 24 h. In a few lines: (§1)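 RAW 264.7 mouse macrophages grown in RPMI-1640 with 10% FBS at 37°C, 5% CO2, seeded at 2 × 10^5 cells/well. Cells were exposed to LPS (1 μg/mL) with or without test formulation for 24 h; medium-only and LPS-only wells served as control and model. Supernatants were cleared at 10,000 rpm, 4°C. TNF-α, IL-6 and NO were measured by ELISA kits; mean ± SD, n = 3.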

In data set [4] the test system is IL-6 in LPS-induced RAW 264.7 cells. Kind of data set: In vitro anti-inflammatory effect: IL-6. Type of data set: cell-based, Mouse. Conditions: 25 μg/mL, LPS 1 μg/mL, 24 h. In outline:
as §1

The subject of data set [5] is NO in LPS-induced RAW 264.7 cells. Kind of data set: In vitro anti-inflammatory effect: NO. Type of data set: cell-based, Mouse. Conditions: 25 μg/mL, LPS 1 μg/mL, 24 h. In a few lines: as §1

As to `Oc1ccc(/C=C/c2cc(O)cc(O)c2)cc1` [Free RES, Resveratrol], in data set [1], the AUC(0-t) is 0.902 ± 0.0337 µg·h/mL, the concentration peaked (Cmax) at 0.974 ± 0.302 µg/mL, the MRT inf worked out at 5.27 ± 0.931 h and the Tmax worked out at 7.98 ± 3.24 min. Further, in data set [2], the In vitro release result is given as “released completely in a very short time”. Moreover, the “Cellular uptake (intracellular RES concentration)” value with Caco-2 cells is “rapid cellular uptake relative to RES-NPs”. Also, in data set [3], the “Effect on TNF-α compared to the LPS model” value was “substantially suppressed”. In data set [4], the “Effect on IL-6 compared to the LPS model” value is on record as “substantially suppressed”. In data set [5], the “Effect on NO compared to the LPS model” value is listed as “substantially suppressed”.
